Results reported in ChEMBL document CHEMBL4706740, “Structure-Activity Study of Nitazoxanide Derivatives as Novel STAT3 Pathway Inhibitors” (ACS Med Chem Lett, 2021).

Tests used:
[1] = Cytotoxicity against human HeLa cells assessed as inhibition of cell viability at 10 uM measured after 48 hrs by MTT assay; assay type: cell-based; details: read-out: INH
[2] = target: Signal transducer and activator of transcription 3 (Homo sapiens) (UniProt P40763); experiment: Inhibition of IL-6 induced STAT3 transcriptional activity in human HEK-Blue IL-6 cells assessed as secreted embryonic alkaline phosphatase reporter gene expression at 10 uM by microplate reader; assay type: cell-based
Method in brief: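 Single-concentration screen in HEK-Blue IL-6 cells: % inhibition of the SEAP reporter read-out of STAT3 pathway activity, with viability checked by MTT in parallel. Values are averages of three independent experiments.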

[3] = Elimination Half life in Sprague-Dawley rat at 25 mg/kg, IG; assay type: ADME, organism-based; details: in vivo, po, read-out: beta t1/2 (converted)
Method in brief: (§1)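 Rats, n = 3 per group, received a single dose either intragastrically (25 mg/kg) or intravenously (5 mg/kg). Plasma concentration–time curves were used to derive t1/2α, t1/2β, Vd/F, CL/F, AUC0–∞, Tmax and Cmax. Absolute oral bioavailability was calculated from the ig and iv data.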

[4] = Half life in Sprague-Dawley rat at 25 mg/kg, IG; assay type: ADME, organism-based; details: in vivo, po; method in brief: as §1
[5] = Apparent volume of distribution in Sprague-Dawley rat at 5 mg/kg, iv; assay type: ADME, organism-based; details: in vivo; method in brief: as §1
[6] = Apparent oral clearance in Sprague-Dawley rat at 25 mg/kg, IG; assay type: ADME, organism-based; details: in vivo, read-out: CL/F (converted); method in brief: as §1
[7] = Cmax in Sprague-Dawley rat at 25 mg/kg, IG; assay type: ADME, organism-based; set-up: route […], dose 25 mg/kg; details: in vivo, po; method in brief: as §1
[8] = Absolute bioavailability in Sprague-Dawley rat at 25 mg/kg, IG; assay type: ADME, organism-based; details: in vivo, po; method in brief: as §1
[9] = Half life in Sprague-Dawley rat at 5 mg/kg, iv; assay type: ADME, organism-based; details: in vivo; method in brief: as §1
[10] = Tmax in Sprague-Dawley rat at 25 mg/kg, IG; assay type: ADME, organism-based; details: in vivo, po
[11] = Cmax in Sprague-Dawley rat at 5 mg/kg, iv; assay type: ADME, organism-based; set-up: route intravenous, dose 5 mg/kg; details: in vivo; method in brief: as §1
[12] = AUC (0 to infinity) in Sprague-Dawley rat at 25 mg/kg, IG; assay type: ADME, organism-based; set-up: route […], time infinity, dose 25 mg/kg; details: in vivo, po; method in brief: as §1
[13] = Elimination Half life in Sprague-Dawley rat at 5 mg/kg, iv; assay type: ADME, organism-based; details: in vivo, read-out: beta t1/2 (converted); method in brief: as §1
[14] = Apparent volume of distribution in Sprague-Dawley rat at 25 mg/kg, IG; assay type: ADME, organism-based; details: in vivo, po
[15] = AUC (0 to infinity) in Sprague-Dawley rat at 5 mg/kg, iv; assay type: ADME, organism-based; set-up: route intravenous, time infinity, dose 5 mg/kg; details: in vivo; method in brief: as §1
[16] = Cytotoxicity against human HEK 293T cells assessed as cell growth inhibition at 10 uM measured after 48 hrs by MTT assay; assay type: cell-based
HeLa = experiment: Cytotoxicity against human HeLa cells assessed as inhibition of cell viability measured after 48 hrs by MTT assay; assay type: functional, cell-based
Method in brief: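 Growth was read by MTT assay and IC50 taken from dose–response curves. Values are averages of three independent experiments.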

[17] = Cytotoxicity against human HEK 293T cells assessed as cell growth inhibition at 50 uM measured after 48 hrs by MTT assay; assay type: cell-based

Sequence of Signal transducer and activator of transcription 3 (Homo sapiens) (P40763 whole entry): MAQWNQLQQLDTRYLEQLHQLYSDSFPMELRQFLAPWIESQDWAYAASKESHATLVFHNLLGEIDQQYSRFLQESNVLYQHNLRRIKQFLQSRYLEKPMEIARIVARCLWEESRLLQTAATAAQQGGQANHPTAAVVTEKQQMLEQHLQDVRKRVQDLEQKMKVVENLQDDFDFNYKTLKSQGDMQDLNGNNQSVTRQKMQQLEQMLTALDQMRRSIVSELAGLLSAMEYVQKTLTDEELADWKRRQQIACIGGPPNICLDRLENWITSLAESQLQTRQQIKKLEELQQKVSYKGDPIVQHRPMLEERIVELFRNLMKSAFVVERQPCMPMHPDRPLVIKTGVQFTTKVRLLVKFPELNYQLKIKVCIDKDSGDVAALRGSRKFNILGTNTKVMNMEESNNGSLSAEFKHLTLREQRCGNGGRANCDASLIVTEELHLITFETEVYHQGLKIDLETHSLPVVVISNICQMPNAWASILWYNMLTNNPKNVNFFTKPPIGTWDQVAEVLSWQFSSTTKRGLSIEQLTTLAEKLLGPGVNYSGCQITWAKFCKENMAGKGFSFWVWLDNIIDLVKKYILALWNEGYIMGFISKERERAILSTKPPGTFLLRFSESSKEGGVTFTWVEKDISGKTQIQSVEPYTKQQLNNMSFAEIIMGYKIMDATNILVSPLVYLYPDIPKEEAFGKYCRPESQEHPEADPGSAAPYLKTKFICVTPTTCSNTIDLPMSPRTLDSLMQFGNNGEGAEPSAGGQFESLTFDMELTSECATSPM

Compound O=C(Nc1ncc([N+](=O)[O-])s1)c1ccccc1Br has a cytotoxicity at 48 h, 10 µM [1] of -10.1% and an inhibition [2] of 25.1%.
Work on O=C(Nc1ncc([N+](=O)[O-])s1)c1ccc(C(F)(F)F)cc1 yielded a half-life [3] of 11.1 h, a half-life [4] of 1.9 h and a Vd/F [5] of 0.5 L/kg. The CL/F [6] was 0.833 mL/min/kg, the Cmax [7] was 20700 ng/mL and the bioavailability [8] was 87.4%. For the same compound, the half-life [9] was 3.6 min, the Tmax [10] was 4 h and the Cmax [11] was 28100 ng/mL. It also gave an AUC(0-inf) [12] of 391 µg·h/mL, a half-life [13] of 2.3 h and a Vd/F [14] of 0.5 L/kg. The AUC(0-inf) [15] was 89.4 µg·h/mL.
With O=C(Nc1ncc([N+](=O)[O-])s1)c1ccc(N2CCOCC2)cc1 the cytotoxicity at 48 h, 10 µM [1] was 50.6% and the inhibition [2] was 9%.
C#CCN(C(=O)c1ccc(C(F)(F)F)cc1)c1ncc([N+](=O)[O-])s1 showed an inhibition [2] of 9.1%.
CC(C)(C)c1ccc(C(=O)Nc2ncc([N+](=O)[O-])s2)cc1 gave an inhibition [2] of 43.7%.
Work on CN1CCN(c2ccc(C(=O)Nc3ncc([N+](=O)[O-])s3)cc2)CC1 yielded an inhibition [2] of -3.3%.
COc1ccc(C(=O)Nc2ncc([N+](=O)[O-])s2)cc1 gave an inhibition [2] of 14.9%.
Compound CS(=O)(=O)c1ccc(C(=O)Nc2ncc([N+](=O)[O-])s2)cc1 has an inhibition [2] of 5.3%.
With Cc1ccccc1C(=O)Nc1ncc([N+](=O)[O-])s1 the inhibition [2] was 36.4%.
NS(=O)(=O)c1ccc(C(=O)Nc2ncc([N+](=O)[O-])s2)cc1 showed an inhibition [2] of -9.7%.
Compound O=C(Nc1ncc([N+](=O)[O-])s1)c1ccc(O)c(O)c1 has an inhibition [2] of 26.7%.
O=C(Nc1ncc([N+](=O)[O-])s1)c1ccc(O)cc1 showed an inhibition [2] of 20.9%.
Work on O=C(Nc1ncc([N+](=O)[O-])s1)c1ccc(O)cc1O yielded an inhibition [2] of 15.5%.
O=C(Nc1ncc([N+](=O)[O-])s1)c1ccc(S(=O)(=O)Nc2ccccc2)cc1 gave an inhibition [2] of 9%.
In the case of O=C(Nc1ncc([N+](=O)[O-])s1)c1cccc(O)c1, the inhibition [2] is reported as 28.5%.
With O=C(Nc1ncc([N+](=O)[O-])s1)c1ccccc1 the inhibition [2] was 35.5%.
Work on O=C(Nc1ncc([N+](=O)[O-])s1)c1ccccc1Cl yielded an inhibition [2] of 23%.
In the case of O=C(Nc1ncc([N+](=O)[O-])s1)c1ccccc1F, the inhibition [2] is reported as 22.1%.
Compound O=C(Nc1ncc([N+](=O)[O-])s1)c1ccccc1[N+](=O)[O-] has an inhibition [2] of 19%.
For O=C(Nc1ncc([N+](=O)[O-])s1)c1ccccc1O [TIZOXANIDE], the cytotoxicity at 48 h, 10 µM [1] was 12.7%, the inhibition at 48 h, 10 µM [16] was -5.7% and the IC50 (HeLa) was 29.8 µM. For the same compound, the inhibition at 48 h, 50 µM [17] was 21.6%.
Work on C[C@H](NC(=O)/C(C#N)=C/c1cccc(Br)n1)c1ccccc1 [WP 1066] yielded an inhibition at 48 h, 10 µM [16] of 79.9%, an IC50 (HeLa) of 4.2 µM and an inhibition at 48 h, 50 µM [17] of 97.2%.
